Most compounds without a hit are left out; they make up all but 1.4% or so of the library.
NR2E3 ag-1: agonists of human nuclear receptor NR2E3; inhibition of corepressor binding, % at 4.78 µM; GST-NR2E3/biotin-RetCOR TR-FRET, 1536-well; AID 2300; Q9Y5X4; 320,000 compounds, 0.12% hits;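 active means percent inhibition above the cutoff of mean plus 3 SD of all tested compounds, set per screening campaign, cut at about 20% in these data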;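 further: 0% = DMSO wells and 100% = biotin wells as full block of FRET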
Target sequence (Q9Y5X4 whole entry, looked up): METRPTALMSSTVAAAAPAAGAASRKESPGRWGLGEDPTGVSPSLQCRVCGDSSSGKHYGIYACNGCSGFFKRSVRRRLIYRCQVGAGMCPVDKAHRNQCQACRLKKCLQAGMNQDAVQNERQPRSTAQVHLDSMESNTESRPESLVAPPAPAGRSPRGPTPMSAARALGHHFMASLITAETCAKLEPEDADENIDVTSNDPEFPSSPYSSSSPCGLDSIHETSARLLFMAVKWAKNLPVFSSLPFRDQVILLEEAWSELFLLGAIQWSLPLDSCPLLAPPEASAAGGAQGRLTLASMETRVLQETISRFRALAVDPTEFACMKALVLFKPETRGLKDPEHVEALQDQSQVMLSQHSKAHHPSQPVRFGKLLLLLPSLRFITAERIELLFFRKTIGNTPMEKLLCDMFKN
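Format: 1536-well format; test system: GST-NR2E3 and biotin-RetCOR proteins; read-out basis: percent inhibition of TR-FRET ratio; timing: 5 h incubation at 4 °C; detection: time-resolved FRET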
Rev-erbA mod: modulators of human Rev-erb alpha DNA binding; P20393; AID 1259318; Rev-erbα–FITC-DNA binding, fluorescence polarization, 90 min; activity, % at 10 µM; 370,000 compounds, 0.79% hits;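 active means activity above about 14%, limit read from the data; passing the limit was not always enough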;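 further: 0% = DMSO wells with 35 nM protein and 100% = DMSO wells with 750 nM protein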
PG9 Ab binder: small molecules binding HIV-1 gp120 antibody PG9; inhibition, % at 6.7 µM; TR-FRET gp120-PG9 antibody binding; 360,000 compounds, 0.43% hits; in the data active means inhibition above about 8.5%
NR2E3 ag-2: human photoreceptor-specific nuclear receptor agonism; Q9Y5X4; CHO-S Gal4-NCOR/VP16-NR2E3 two-hybrid, luciferase; inhibition of corepressor binding, % at 3.98 µM; 360,000 compounds, 0.35% hits;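 active means inhibition above the mean of all tested compounds plus 3 SD, cut at about 70% in these data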;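 further: 0% = DMSO with NR2E3 transfected cells and 100% = cells lacking NR2E3 construct; higher means lower luciferase signal from less NR2E3 corepressor binding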
NR2E3 ag conf: NR2E3 agonism confirmed in two-hybrid assay; shares compounds with NR2E3 ag-2; CHO-S mammalian two-hybrid NR2E3-NCOR, luciferase luminescence; inhibition, % at 3.98 µM; 2,300 compounds, 51% hits; AID 624378;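 active means average inhibition above a cutoff equal to the mean inhibition of all tested compounds plus one SD, cut at about 70% in these data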;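 further: 0% = DMSO in NR2E3 cells and 100% = DMSO in cells lacking NR2E3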
GAL4-VP16 luc: reduces GAL4-VP16 reporter signal in NR2E3 counterscreen. shares compounds with NR2E3 ag-2. CHO-S GAL4-VP16 luciferase reporter, luminescence. inhibition, % at 3.98 µM. 2,300 compounds, 29% hits. AID 624379;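 active means mean inhibition above a cutoff equal to the average over all tested compounds plus one standard deviation, cut at about 70% in these data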;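 further: luciferase from a UAS reporter driven by GAL4-VP16 transactivation; 0% = DMSO with VP16-transfected cells and 100% = DMSO with cells lacking VP16; higher means less reporter light so more repression of VP16 activity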
Starred values were filed as active, the others as inactive; . = not tested or not shown.

SMILES	NR2E3 ag-1	Rev-erbA mod	PG9 Ab binder	NR2E3 ag-2	NR2E3 ag conf	GAL4-VP16 luc
O=C(Sc1cccc2cccnc12)c1ccc(F)cc1	.	13	0	.	.	.
CCCCCCCCCCn1c2c(c(=N)c3c1CCC3)CCC2	1	-10	-1	99*	100*	97*
Cc1ccc(NC(=O)c2sc3nc(C)cc(C)c3c2N)cc1	3	-2	-3	-104	.	.
CCc1ccc(S(=O)(=O)/N=C2\C=C(Nc3ccc(O)cc3)C(=O)c3ccccc32)cc1	-6	.	.	113*	100*	100*
CCCC[C@@H]1C=C(C(=O)O)[C@H](c2ccc(Cl)c(Cl)c2)N1S(=O)(=O)c1ccc(C)cc1	.	4	2	85*	33	37
CCN(CC)S(=O)(=O)c1cccc(NC(=O)Nc2cccc(C(F)(F)F)c2)c1	-1	2	-2	75*	65	53
CCN(CC)S(=O)(=O)c1ccc(Cl)c(C(=O)Nc2ccc(Cl)cc2[N+](=O)[O-])c1	5	-1	-2	58	70*	67
OC[C@@H]1CN(Cc2ccc(-c3ccccc3)cc2)C[C@H](n2cnc3c(Nc4ccccc4)ncnc32)O1	.	-3	0	50	76*	51
CCOc1ccc(OCCC(=O)Nc2ccc(F)cc2C)cc1	2	-2	-2	50	15	-25
COc1ccc(S(=O)(=O)N2CCOC2CNC(=O)C(=O)NCc2ccc(F)cc2)cc1OC (stereo not drawn)	2	-1	-1	49	10	12
COc1cccc(NS(=O)(=O)c2ccc3c(c2)NC(=O)C(C)S3)c1 (stereo not drawn)	-3	1	-1	58	36	35
c1ccc(-c2nc(NCC3CCCO3)c3ccccc3n2)nc1 (stereo not drawn)	0	2	-1	89*	-8	2
COc1ccc(C(=O)NCc2ccccc2)cc1Br	2	4	1	-7	.	.
CN(c1ccccc1)S(=O)(=O)c1cccc(NC(=O)CSc2nncs2)c1	3	-3	2	70	66	76*
CN(Cc1ccccc1)Cc1cc(=O)oc2ccccc12	.	5	-2	-30	.	.
Nn1c(SCC(=O)Nc2nccs2)nnc1-c1cc(-c2ccccc2)n[nH]1	.	2	.	.	.	.
CCCCOc1ccc(CONS(=O)(=O)c2ccc(NC(C)=O)cc2)cc1Cl	-5	2	-1	50	81*	54
C#CCNC(=O)C[C@H]1C[C@@]2(C(=O)OC)C(=C[C@H](C(C)C)O[C@@H]2C2CC2)N(Cc2cccc3ccccc23)C1=O	.	8	.	.	.	.
O=C(NCCNC(=O)c1ccccc1O)c1ccccc1O	-1	3	-1	-13	.	.
Cc1sc2ncnc(N3CCN(S(=O)(=O)c4ccc(F)cc4)CC3)c2c1C	2	4	-1	78*	80*	74*
CCOC(=O)C(=O)NNc1ccc(C)cc1	4	4	-1	60	25	9
Cc1cc(C)c(S(=O)(=O)NCc2ccncc2)c(C)c1	-5	1	0	69	88*	77*
CC[C@@H]([C@H](C)O)n1ncn(-c2ccc(N3CCN(c4ccc(OC[C@@H]5CO[C@@](Cn6cncn6)(c6ccc(F)cc6F)C5)cc4)CC3)cc2)c1=O	.	-1	.	.	.	.
COc1cc(C[C@@H]2C(=O)OC[C@H]2Cc2ccc(OC)c(OC)c2)ccc1O	1	-3	-1	87*	95*	81*
CC(COc1cccc(OC(F)(F)F)c1)CN1CCC(C(O)(c2ccccc2)c2ccccc2)CC1 (stereo not drawn)	.	-2	.	.	.	.
Cc1[nH]c(=O)nc(SCc2cccc(Cl)c2)c1C#N	4	4	0	-2	.	.
O=c1c2ccccc2[nH]c(=S)n1CCc1ccccc1	15	5	-2	-106	.	.
Cc1cc(NC(=O)COC(=O)c2oc3c(ccc4ccccc43)c2C)no1	-2	-5	5	27	.	.
Clc1cccc(CON/C=N/c2ncnc3sccc23)c1	4	-6	0	15	.	.
CCCCOC(=O)c1[nH]c2c(c1C)C(=O)CC(c1cc(OC)c(OC)c(OC)c1)C2 (stereo not drawn)	1	1	0	89*	84*	61

Assay outcomes as filed in PubChem.
